High-throughput results (PubChem)
Rad51 HR inh: Rad51 (human) homologous recombination inhibition. Q06609. hRad51 DNA strand exchange, fluorescence dequenching. inhibition, % at 10 µM. 0.085% of 200,000 active. AID 1385;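 active means inhibition above 40% at the single screening dose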;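 further: 0% = DMSO control wells and 100% = blanks with heterologous ssDNA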
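Read-out basis: percent inhibition relative to plate controls and blanks / Assay system: human Rad51 nucleoprotein filaments preassembled on unlabelled ssDNA / Timing: filaments 15 min 37 °C, then compound 30 min / Control set: per-plate controls and blanks / Technique: fluorescence dequenching at 485/520 nm / Compound: 10 µM final, single point / Also added: Fluorescein- and BHQ1-tagged 47-mer duplex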
Lmaj promast: reduces viability of Leishmania major promastigotes; resazurin fluorescence viability; inhibition, % at 10 µM; 9% of 200,000 active;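 further: promastigotes grown with compound for 44 hours at 28 °C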
Wee1 degr inh: blocks degradation of human Wee1 kinase | AID 1321 | reporter increase, % at 5 µM | HeLa Luc-Wee1K328M stability, luciferase luminescence; 100% = proteasome inhibitor MG132 effect | 1.2% of 220,000 active;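 active means activation above the mean of all tested compounds plus 3 SD, set per screening run, cut at about 8.8% in these data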;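 further: cells exposed to compound for 20 h before luminescence read; 0% = DMSO alone and 100% = MG132 at 30 µM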
CHOP inh: CHOP inhibition in unfolded protein response; CHO-K1 CHOP-promoter luciferase, tunicamycin-induced, 15-18 h; inhibition, % at 10 µM; 3.8% of 220,000 active;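 active means compounds that reduced the stress-induced luciferase reporter signal by more than about 70% of percent inhibition, limit read from the data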;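 further: 0% = tunicamycin plus vehicle and 100% = wells without tunicamycin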
Arbovirus anti: arbovirus infection inhibition | 0.37% of 200,000 active | inhibition, % at 10 µM | AID 1251 | arbovirus infection cell-based antiviral screen; in the data active means inhibition above about 30%
PKD1 kinase inh: PKD1 (human) kinase inhibition | Q15139 | PKD1 kinase fluorescence polarization assay | inhibition, % (test concentration not listed) | 0.056% of 200,000 active | AID 797
* hit, by the source's call; nt = not tested or not shown. Only some compounds are listed: those with a hit (about 12% of all), similar ones and a draw of the others. Unless noted, no stated cut-off is given here; in the data, active means inhibition above about 50%; inactive means the rest.

SMILES	Rad51 HR inh	Lmaj promast	Wee1 degr inh	CHOP inh	Arbovirus anti	PKD1 kinase inh
CCOC(=O)c1sc(NC(=O)CCN2C(=O)c3cccc([N+](=O)[O-])c3C2=O)c(C(=O)OCC)c1C	6	-7	2	-17	-5	-2
COc1ccc(S(=O)(=O)NN(C)C)cc1N(C)S(=O)(=O)c1ccc(Cl)cc1	24	-5	0	31	2	1
COc1ccccc1OCC(=O)NCCSCc1cccc(Cl)c1	13	-3	5	19	-3	-5
Cc1cc(C)c(C(=O)/C=C/c2cccc3ccccc23)c(=O)[nH]1	-7	100*	0	-10	-37	-5
O=C1CC(c2ccccc2)CC(O)=C1C=Nc1ccc(Cl)cc1 (stereo not drawn)	2	50	-3	83*	-3	-6
C=CCN(C(=O)CSc1nc2c(sc3ccccc32)c(=O)n1CCN(CC)CC)c1ccccc1	nt	32	2	11	-3	3
O=C(Nc1ccccc1)N1CC=C(c2ccccc2)CC1	-4	81*	0	35	1	7
COc1cccc(NC(=S)N(CCCN2CCOCC2)C(C)c2cc3ccccc3o2)c1 (stereo not drawn)	1	97*	2	19	4	-5
CC(C)(C)C(=O)Nc1cc2nn(-c3ccccc3)nc2cc1Cl	-4	-5	-4	80*	4	-3
O=C(CSc1nnc(C2CC2)n1Cc1ccco1)NCC(F)(F)F	0	-6	-4	21	7	-2
Cc1ccc(N(CC(=O)NC(C)(C)C)C(=O)CNC(=O)c2cccs2)c(C)c1	1	2	0	-2	-4	-2
Cc1ccc(C(=O)OCCn2cc(C#N)c(=O)[nH]c2=O)cc1	-163	2	-2	-4	-2	-2
Cc1ccc(C(=O)/C=C/c2ccc(Br)cc2)o1	-3	79*	-3	-50	-2	0
CC(CN1C(C)CCCC1C)OC(=O)c1ccc(Cl)cc1Cl (stereo not drawn)	-16	10	3	3	3	-3
Cc1ccc(CSc2nc3ccccc3c(=O)n2Cc2ccco2)cc1	1	62*	1	4	13	-9
CCN(CC)C(=O)c1cc([N+](=O)[O-])cc2c1-c1ccc([N+](=O)[O-])cc1C2=C(C#N)C#N	-2	nt	-2	-51	nt	nt
Cc1cccc(NC(=O)/C=C/c2ccc(Cl)cc2)n1	7	5	3	10	-22	-3
O=C(NC(Cc1ccccc1)C(=O)O)/C(=C/c1ccc(F)cc1)NC(=O)c1ccccc1 (stereo not drawn)	3	-5	-2	-8	-4	-8
Cn1nc(-c2ccc(C(=O)Nc3cccc(Cl)c3)cc2)c2ccccc2c1=O	-9	-2	-2	67	-17	-7
O=c1oc(-c2ccccc2)nc2sc3c(c12)CCCC3	-8	2	5	29	32*	3
Cc1sc2nc(SCC(=O)NCc3ccco3)n(CCc3ccccc3)c(=O)c2c1C	1	3	0	95*	7	-9
Cc1ccc(CNC(=O)Cc2noc3ccccc23)cc1	nt	-3	3	-1	2	5
CCSc1sccc1C1C(C#N)=C(N)N(c2cccnc2)C2=C1C(=O)CCC2 (stereo not drawn)	-13	4	2	13	2	0
Cc1ccc(S(=O)(=O)c2cc3cc(Br)ccc3oc2=O)cc1	1	42	-2	3	-3	-6
CCOc1ccc(CN2CCN(CC(O)Cn3c4ccccc4c4ccccc43)CC2)cc1 (stereo not drawn)	nt	96*	5	108*	-34	-2
SMILES	Rad51 HR inh	Lmaj promast	Wee1 degr inh	CHOP inh	Arbovirus anti	PKD1 kinase inh
Cc1ccc(OCc2nc(-c3ccccn3)n[nH]2)cc1	-12	-9	9.1*	57	-36	-4
C=CCc1ccc(OCC(O)COc2ccc(CC=C)cc2OC)c(OC)c1	-6	12	1	60	-32	1
Cc1cc(C)cc(NC(=S)Nc2ccc(Cl)c(Cl)c2)c1	11	41	-1	17	-23	0
O=C(c1ccc2c(c1)OCO2)C1CCCN(Cc2ccc3nsnc3c2)C1 (stereo not drawn)	1	92*	2	33	-3	0
O=C(CSc1nnc(SCc2ccccc2)s1)N/N=C/c1ccc(Cl)cc1Cl	-5	-2	0	61	5	-10
COc1ccc2[nH]c(=O)c(CN(CCCN(C)C)C(=O)Nc3ccc(F)cc3)cc2c1	-6	1	-3	19	30*	-9
Cc1ccccc1-n1c(C)nnc1SCC(=O)N1CCc2ccccc2C1	-3	50*	1	36	11	2
Cn1c(NCc2ccco2)nc2c1c(=O)n(Cc1ccc(Cl)cc1)c(=O)n2C	-17	-6	-1	79*	2	-2
Cn1nnnc1SCC(=O)Nc1ccc(Oc2ccccc2)cc1	9	93*	3	75*	-6	-16
CCOc1ccc(N2C(=O)CS/C2=N/NC(=O)COc2ccc3ccccc3c2)cc1	-1	99*	2	19	6	3
CC(C)Oc1ccc(/C(O)=C2/C(=O)C(=O)N(CCN(C)C)C2c2ccco2)cc1 (stereo not drawn)	-3	89*	1	-30	6	-10
O=C(CSc1nnc(Cn2cnc3ccccc32)o1)Nc1cccc2ccccc12	-4	-4	2	4	5	-9
COc1cc(/C=N/NC(=O)CCN2CCN(Cc3ccccc3)CC2)cc(OC)c1OC	-1	52*	-1	35	6	1
COc1ccc(NC(=O)Cn2c(=O)n(-c3ccc(CC(=O)NCc4ccco4)cc3)c(=O)c3ccccc32)cc1	-2	-1	2	0	-5	6
COC(=O)CC1C(=O)NCCN1C(=O)CSc1nnnn1-c1ccc(Cl)cc1 (stereo not drawn)	-6	2	-1	2	9	-1
Cc1nc2cc(-c3ccc(Cl)cc3)nn2c(C)c1CCC(=O)NC(C)c1ccc2c(c1)OCCO2 (stereo not drawn)	0	98*	-2	79*	-8	2
CC(C)(C)OC(=O)N1CCC2(CC1)Oc1ccc(Cl)cc1C(=O)C21CC(c2ccc(Cl)cc2)=NO1 (stereo not drawn)	4	nt	nt	nt	nt	nt
Cc1cccc(-n2cc(CN3CCN(Cc4nccn4C)CC3)c(-c3cccc(F)c3)n2)c1	nt	90*	-2	-29	-6	8
COCCn1c(C)cc(C(=O)COC(=O)c2ccc(Br)o2)c1C	12	-3	3	41	4	-7
Cc1ccc(C)c(Nc2c([N+](=O)[O-])c(=O)oc3ccccc23)c1	nt	nt	0	8	nt	nt
Cc1nn2c(N)c(C#N)cnc2c1-c1ccccc1	4	4	0	18	-1	-1
CCOc1ccccc1N1CCN(CC(=O)N(CC(C)C)c2c(N)n(CC(C)C)c(=O)[nH]c2=O)CC1	10	-4	1	6	1	-3
Cc1ccc(S(=O)(=O)N(c2cccc(C(F)(F)F)c2)C2C=CS(=O)(=O)C2)cc1 (stereo not drawn)	10	29	-2	-12	-1	-13
Cc1cc(CN2CCOCC2)c(O)c(C2(C)CCCCC2)c1	2	56*	-1	38	-26	-7
